# Legend:
# Type in all cases: ADME, organism-based
# Rattus norvegicus [1] = test: Distribution of Se-75 activity in Lung of female Sprague-Dawley Rat 60 min after iv administration of compound; conditions: in vivo, 1 h
# Method in brief: (§1)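 Female Sprague-Dawley rats (100-300 g), five per group, got [75Se]selenonium salt in 0.2 mL saline (5-6 μCi) by lateral tail vein. They were killed by cardioectomy under chloroform anesthesia at the stated time. A sample of the large organ was weighed and gamma counted, and counts were converted to % injected dose/g. Values are mean and SEM of five.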
# Rattus norvegicus [2] = test: Distribution of Se-75 activity in blood of female Sprague-Dawley Rat 60 min after iv administration of compound; conditions: in vivo, 1 h
# Method in brief: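 Female Sprague-Dawley rats (100-300 g) got 5-6 μCi of [75Se]selenonium salt in 0.2 mL saline via lateral tail vein. Groups of five were anesthetized with chloroform at set times and killed by cardioectomy. Tissues were rinsed, blotted and weighed, then gamma-counted. Values are % injected dose per gram, mean and SEM of five.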
# Rattus norvegicus [3] = test: Distribution of Se-75 activity in Adrenal of female Sprague-Dawley Rat 120 min after iv administration compound; conditions: in vivo, 2 h
# Method in brief: (§2)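 Female Sprague-Dawley rats (100-300 g), five per group, got [75Se]selenonium salt by lateral tail vein: 0.2 mL saline with 5-6 μCi. Groups were killed by cardioectomy under chloroform anesthesia at the set times. The organ was taken intact, rinsed with saline, blotted, weighed and gamma counted. Values are % injected dose/g, mean and SEM of five.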
# Rattus norvegicus [4] = test: Distribution of Se-75 activity in Adrenal of female Sprague-Dawley Rat 240 min after iv administration compound; conditions: in vivo, 4 h; method in brief: as §2
# Rattus norvegicus [5] = test: Distribution of Se-75 activity in Heart of female Sprague-Dawley Rat 120 min after iv administration compound; conditions: in vivo, 2 h; method in brief: as §2
# Rattus norvegicus [6] = test: Distribution of Se-75 activity in Heart of female Sprague-Dawley Rat 240 min after iv administration compound; conditions: in vivo, 4 h; method in brief: as §2
# Rattus norvegicus [7] = test: Distribution of Se-75 activity in blood of female Sprague-Dawley Rat 120 min after iv administration of compound; conditions: in vivo, 2 h
# Method in brief: (§3)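 Tail-vein injection of 5-6 μCi [75Se]selenonium salt in 0.2 mL saline into female Sprague-Dawley rats (100-300 g), five per group. Rats were killed by cardioectomy under chloroform anesthesia at the time point. Radioactivity was gamma counted and expressed as % injected dose/g, mean and SEM of five.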
# Rattus norvegicus [8] = test: Distribution of Se-75 activity in Adrenal of female Sprague-Dawley Rat 5 min after iv administration of compound; conditions: in vivo; method in brief: as §2
# Rattus norvegicus [9] = test: Distribution of Se-75 activity in Brain of female Sprague-Dawley Rat 15 min after iv administration of compound; conditions: in vivo, 0.25 h
# Rattus norvegicus [10] = test: Distribution of Se-75 activity in Brain of female Sprague-Dawley Rat 240 min after iv administration compound; conditions: in vivo, 4 h
# Rattus norvegicus [11] = test: Distribution of Se-75 activity in Heart of female Sprague-Dawley Rat 5 min after iv administration of compound; conditions: in vivo; method in brief: as §2
# Rattus norvegicus [12] = test: Distribution of Se-75 activity in Kidney of female Sprague-Dawley Rat 120 min after iv administration compound; conditions: in vivo, 2 h; method in brief: as §2
# Rattus norvegicus [13] = test: Distribution of Se-75 activity in Kidney of female Sprague-Dawley Rat 240 min after iv administration compound; conditions: in vivo, 4 h; method in brief: as §2
# Rattus norvegicus [14] = test: Distribution of Se-75 activity in Liver of female Sprague-Dawley Rat 60 min after iv administration of dcompound; conditions: in vivo, 1 h; method in brief: as §1
# Rattus norvegicus [15] = test: Distribution of Se-75 activity in Lung of female Sprague-Dawley Rat 120 min after iv administration compound; conditions: in vivo, 2 h; method in brief: as §1
# Rattus norvegicus [16] = test: Distribution of Se-75 activity in Lung of female Sprague-Dawley Rat 240 min after iv administration compound; conditions: in vivo, 4 h; method in brief: as §1
# Rattus norvegicus [17] = test: Distribution of Se-75 activity in Lung of female Sprague-Dawley Rat 30 min after iv administration of compound; conditions: in vivo, 0.5 h; method in brief: as §1
# Rattus norvegicus [18] = test: Tissue radioactivity ratio in Heart to Blood 240 min after Intravenous Injection in rats; conditions: other tissue, 4 h
# Method in brief: (§4)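 Same rat biodistribution: female Sprague-Dawley rats (100-300 g), 5-6 μCi [75Se]selenonium salt in 0.2 mL saline iv by tail vein, five per time point, killed by cardioectomy under chloroform. Ratios are tissue-to-tissue quotients of gamma-counted % injected dose per gram in each organ (adrenal, heart, kidney, liver, blood).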
# Rattus norvegicus [19] = test: Tissue radioactivity ratio in Heart to Blood 60 min after Intravenous Injection in rats; conditions: other tissue, 1 h; method in brief: as §4
# Rattus norvegicus [20] = test: Tissue radioactivity ratio in adrenal to Kidney 15 min after Intravenous Injection in rats; conditions: in vivo, 0.25 h; method in brief: as §4
# Rattus norvegicus [21] = test: Tissue radioactivity ratio in adrenal to Kidney 5 min after Intravenous Injection in rats; conditions: in vivo; method in brief: as §4
# Rattus norvegicus [22] = test: Tissue radioactivity ratio in adrenal to Liver 30 min after Intravenous Injection in rats; conditions: in vivo, 0.5 h; method in brief: as §4
# Rattus norvegicus [23] = test: Tissue radioactivity ratio in adrenal to blood 15 min after Intravenous Injection in rats; conditions: other tissue, 0.25 h; method in brief: as §4
# Rattus norvegicus [24] = test: Tissue radioactivity ratio in adrenal to blood 5 min after Intravenous Injection in rats; conditions: other tissue; method in brief: as §4
# Rattus norvegicus [25] = test: Distribution of Se-75 activity in Brain of female Sprague-Dawley Rat 120 min after iv administration compound; conditions: in vivo, 2 h
# Rattus norvegicus [26] = test: Distribution of Se-75 activity in blood of female Sprague-Dawley Rat 120 min after iv administration compound; conditions: in vivo, 2 h; method in brief: as §3
# Rattus norvegicus [27] = test: Distribution of Se-75 activity in Adrenal of female Sprague-Dawley Rat 120 min after iv administration of compound; conditions: in vivo, 2 h; method in brief: as §2
# Rattus norvegicus [28] = test: Distribution of Se-75 activity in Adrenal of female Sprague-Dawley Rat 240 min after iv administration of compound; conditions: in vivo, 4 h; method in brief: as §2
# Rattus norvegicus [29] = test: Distribution of Se-75 activity in Brain of female Sprague-Dawley Rat 120 min after iv administration of compound; conditions: in vivo, 2 h
# Rattus norvegicus [30] = test: Distribution of Se-75 activity in Brain of female Sprague-Dawley Rat 240 min after iv administration of compound; conditions: in vivo, 4 h
# Rattus norvegicus [31] = test: Distribution of Se-75 activity in Heart of female Sprague-Dawley Rat 120 min after iv administration of compound; conditions: in vivo, 2 h; method in brief: as §2
# Rattus norvegicus [32] = test: Distribution of Se-75 activity in Heart of female Sprague-Dawley Rat 240 min after iv administration of dose 5 uCi/0.2 mL; conditions: in vivo, 4 h; method in brief: as §2
# Rattus norvegicus [33] = test: Distribution of Se-75 activity in Kidney of female Sprague-Dawley Rat 120 min after iv administration of compound; conditions: in vivo, 2 h; method in brief: as §2
# Rattus norvegicus [34] = test: Distribution of Se-75 activity in Kidney of female Sprague-Dawley Rat 240 min after iv administration of compound; conditions: in vivo, 4 h; method in brief: as §2
# Rattus norvegicus [35] = test: Distribution of Se-75 activity in Liver of female Sprague-Dawley Rat 60 min after iv administration of compound; conditions: in vivo, 1 h; method in brief: as §1
# Rattus norvegicus [36] = test: Distribution of Se-75 activity in Lung of female Sprague-Dawley Rat 120 min after iv administration of compound; conditions: in vivo, 2 h; method in brief: as §1
# Rattus norvegicus [37] = test: Distribution of Se-75 activity in Lung of female Sprague-Dawley Rat 240 min after iv administration of compound; conditions: in vivo, 4 h; method in brief: as §1
Compound,Dose/g (Rattus norvegicus [1]) [%],Dose/g (Rattus norvegicus [2]) [%],Dose/g (Rattus norvegicus [8]) [%],Dose/g (Rattus norvegicus [9]) [%],Dose/g (Rattus norvegicus [11]) [%],Dose/g (Rattus norvegicus [17]) [%],Ratio (Rattus norvegicus [18]),Ratio (Rattus norvegicus [19]),Ratio (Rattus norvegicus [20]),Ratio (Rattus norvegicus [21]),Ratio (Rattus norvegicus [22]),Ratio (Rattus norvegicus [23]),Ratio (Rattus norvegicus [24]),also measured
COc1ccc(CC[Se+](C)C)cc1OC.[I-],0.38,0.12,0.86,0.02,2.38,0.75,2,2.25,0.68,0.31,0.54,3.39,2.53,Dose/g (Rattus norvegicus [3]): 0.74%; Dose/g (Rattus norvegicus [4]): 0.64%; Dose/g (Rattus norvegicus [5]): 0.17%; Dose/g (Rattus norvegicus [6]): 0.06%; Dose/g (Rattus norvegicus [7]): 0.08%; Dose/g (Rattus norvegicus [10]): 0%; Dose/g (Rattus norvegicus [12]): 0.33%; Dose/g (Rattus norvegicus [13]): 0.16%; Dose/g (Rattus norvegicus [14]): 0.62%; Dose/g (Rattus norvegicus [15]): 0.19%; Dose/g (Rattus norvegicus [16]): 0.07%; Dose/g (Rattus norvegicus [25]): 0.01%
C[Se+](C)CCc1ccc(O)c(O)c1.[Cl-],0.58,0.18,0.78,0.01,2.37,0.83,3.2,2.55,0.81,0.29,0.31,2.9,2.22,Dose/g (Rattus norvegicus [26]): 0.08%; Dose/g (Rattus norvegicus [27]): 0.73%; Dose/g (Rattus norvegicus [28]): 0.59%; Dose/g (Rattus norvegicus [29]): 0%; Dose/g (Rattus norvegicus [30]): 0%; Dose/g (Rattus norvegicus [31]): 0.21%; Dose/g (Rattus norvegicus [32]): 0.16%; Dose/g (Rattus norvegicus [33]): 0.29%; Dose/g (Rattus norvegicus [34]): 0.18%; Dose/g (Rattus norvegicus [35]): 0.8%; Dose/g (Rattus norvegicus [36]): 0.2%; Dose/g (Rattus norvegicus [37]): 0.09%
